# S100A4 inh HTS = S100A4-myosin IIA interaction inhibition; P26447; S100A4/TAMRA-MyoIIA peptide fluorescence polarization; inhibition, % at 10.7 µM; actives 0.14% (n = 360,000);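 active means mean inhibition of at least 70% across replicates, with every replicate also reaching that level; inconclusive means mean inhibition reaches 70% but some replicates fall short; inactive means mean inhibition below 70%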
# Target sequence (P26447 whole entry, looked up): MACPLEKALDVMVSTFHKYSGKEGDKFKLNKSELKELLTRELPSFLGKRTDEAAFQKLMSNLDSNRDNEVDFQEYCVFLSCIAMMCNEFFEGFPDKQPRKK
#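 incubation = readout 5 min after mixing, signal stable up to 60 min | system = S100A4 monomer protein | buffer or medium = HEPES pH 7.2 with CaCl2, KCl, NaCl, DTT, Triton | benchmarks = neutral control DMSO, positive control TFP | also added = fluorescent myosin IIA peptide, 5 nM | compound dosing = one concentration per compound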
# FN deposit inh = fibronectin deposition inhibition; actives 0.086% (n = 350,000); inhibition, % at 12.6 µM; AH1F fibroblasts, Alexa488-fibronectin deposition fluorescence, overnight;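 active means mean inhibition across replicates of 30% or more, regardless of how many single replicates reach that level; inconclusive means mean under 30% yet at least half of replicates reach 30%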
#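 test system = AH1F fibroblasts assembling fluorescent fibronectin matrix | quantity = 10000 AH1F cells per well | buffer or medium = DMEM plus 2% serum, read in PBS | doses = single dose, pinned | incubation = 1 h cell attachment, overnight exposure to compound and label | detection = fluorescence at 485 nm excitation, 525 nm emission | read-out basis = inhibition from reduced deposited-fibronectin fluorescence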
# miR122 inh = miR-122 inhibition in Huh7 cells; Huh7 miR-122 Renilla luciferase sensor, 48 h; neutral wells = 0, positive control = 100; activation (reporter increase), % at 12.5 µM; actives 0.3% (n = 340,000);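 active means mean replicate activation score at least 90 and every replicate individually at or above 90; inconclusive means only one of the two criteria met; inactive means neither criterion met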;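 further: higher luciferase means less miR-122 activity so hits act as miR-122 inhibitors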
# Ecoli rRNA inh = selective bacterial rRNA inhibition in E. coli; E. coli WT GFP vs humanized-ribosome RFP mutants, fluorescence, 24 h; hits give low values; DMSO median 0, no signal -100; GFP signal change (wild-type ribosome), % (test concentration not listed); actives 1.6% (n = 350,000);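 active means significant combined selectivity score with lowered wild-type GFP, culture density cut under 30%, mutant RFP and density less affected; inactive means any of these conditions unmet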
# Vif imaging = HIV Vif inhibition; actives 0.35% (n = 340,000); HEK293T cells, Vif self-association by quenched fluorescence, imaging, 24 h; AID 602346; inhibition, % at 7.49 µM; in the data active means inhibition above about 50%, passing the limit was not always enough; inconclusive means no clear call, values can overlap the other calls; inactive means below about 31%
# Env fusion inh = inhibitors of HIV Env-mediated cell fusion; HeLa-JRFL Env/CEM21 cell fusion, luciferase; inhibition, % at 12.3 µM; actives 1.1% (n = 360,000); AID 651610;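 active means mean replicate inhibition score of at least 50 and every replicate individually at or above 50; inconclusive means only one of the two criteria met; inactive means mean below 50 and not all replicates reaching 50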
# A number is an active result; i = inactive; ? = inconclusive; nt = no result shown; ! = not active in a repeat; [ ] = another dose, or the depositor's remark. Hits are enriched below; roughly 2.6% of the tested compounds scored in any of these assays.
SMILES,S100A4 inh HTS,FN deposit inh,miR122 inh,Ecoli rRNA inh,Vif imaging,Env fusion inh
C[C@H]1CN(C)C(=O)c2cccc(NS(C)(=O)=O)c2O[C@@H]1CN(C)S(C)(=O)=O,nt,i,nt,i,nt,nt
C[C@@H]1CN([C@H](C)CO)C(=O)c2cccc(NS(C)(=O)=O)c2O[C@H]1CN(C)C(=O)NC1CCCCC1,i,nt,i,i,nt,nt
Cc1ccc(S(=O)(=O)N(C)C[C@H]2Oc3cc(C#CC4CCCC4)ccc3S(=O)(=O)N([C@H](C)CO)C[C@H]2C)cc1,i,i,i,i,nt,i
COC(=O)[C@@]1(Cc2ccccc2)[C@H]2C(=O)N(Cc3ccccc3)C(=O)[C@H]2[C@H]2CN=C(SCc3ccccc3)N21,i,i,i,i,i,76.1
O=C(C[C@H]1C=C[C@@H](NC(=O)c2cccc(F)c2)[C@H](CO)O1)Nc1nccs1,i,i,nt,i,nt,i
CC(C)CC#Cc1cnc2c(c1)C(=O)N([C@@H](C)CO)C[C@H](C)[C@@H](CN(C)C(=O)Nc1ccccc1F)O2,i,i,i,i,nt,i
Cc1ccc(-c2csc3nc(C(C)C)oc(=O)c23)c(C)c1,i,i,i,-24,i,i
CCN1C(=O)[C@H]2[C@H]3CN=C(SCc4ccc(Cl)cc4)N3[C@@](CC)(C(=O)OC)[C@H]2C1=O,i,i,i,i,i,69.5
O=C(NCCc1c[nH]c2ccccc12)C(=O)NCC1OCCCN1S(=O)(=O)c1ccc(F)cc1 (stereo not given),i,i,nt,-18.4,i,i
CC(C)CN(C(=O)COC(=O)C12CC3CC(CC(C3)C1)C2)c1c(N)n(Cc2ccccc2)c(=O)[nH]c1=O,i,i,nt,i,i,70
C[C@@H]1CN([C@H](C)CO)C(=O)c2cc(NC(=O)Nc3ccccc3)ccc2O[C@@H]1CN(C)S(=O)(=O)c1ccccc1,i,nt,i,i,nt,74.8[16.7 µM]
COc1ccc(-c2cn(CC[C@@H]3CC[C@@H](NC(=O)Nc4ccc(F)cc4)[C@@H](CO)O3)nn2)cc1,i,i,nt,i,nt,nt
COc1ccc(S(=O)(=O)Nc2ccc3c(c2)C(=O)N([C@@H](C)CO)C[C@@H](C)[C@H](CN(C)C(=O)Nc2cccc4ccccc24)OCCCC[C@H](C)O3)cc1,nt,nt,i,i,nt,i
CCCCn1c(O)c(/C=C2\C=Nc3ccccc32)c(=O)[nH]c1=O,81,i,i,i,i,i
CS(=O)(=O)c1cccc(C(=O)Nc2cccc(-c3nc4ccccc4[nH]3)c2)c1,i,i,i,-19,i,i
COc1ccc(NC(=O)N[C@@H]2CC[C@@H](CCn3cc(-c4ccccc4F)nn3)O[C@H]2CO)cc1,i,nt,nt,i,nt,i
C[C@H]1CN([C@@H](C)CO)S(=O)(=O)c2ccc(C3=CCCC3)cc2O[C@H]1CN(C)C(=O)c1cnccn1,i,i,i,i,nt,i
CS(=O)(=O)N(Cc1cccc(CN(C(C(=O)O)c2ccccc2)S(C)(=O)=O)c1)C(C(=O)O)c1ccccc1 (stereo not given),i,i,i,i,i,i
CCOC(=O)c1cc(S(=O)(=O)Nc2ccc(F)cc2F)cn1C,i,i,i,i,i,i
CCOC(=O)c1ccccc1OCc1cc(/C=N/n2cnnc2)ccc1OC,nt,i,i,nt,94,i
COc1ccc(S(=O)(=O)Nc2ccccc2C(=O)Nc2nc(-c3ccc(F)cc3)cs2)cc1OC,nt,i,nt,nt,i,66
COc1ccc(CN2CCNC(=O)C2CC(=O)NCCCC2CCCC2)c(C)c1C (stereo not given),i,i,i,-26,i,i
O=C(N[C@@H]1CC[C@@H](CC(=O)N2CCCCC2)O[C@H]1CO)c1ccc2c(c1)OCO2,i,nt,nt,i,nt,i
Cc1ccc(-c2ccc(C3[C@H]4CNC[C@@H]3N4S(=O)(=O)c3ccc(C)cc3)cc2)cc1 (stereo not given in full),i,i,nt,i,nt,nt
C[C@H]1CN([C@@H](C)CO)S(=O)(=O)c2ccc(C#CC3CC3)cc2O[C@@H]1CN(C)C(=O)c1cccnc1,i,i,i,i,nt,i
SMILES,S100A4 inh HTS,FN deposit inh,miR122 inh,Ecoli rRNA inh,Vif imaging,Env fusion inh
COc1cccc(S(=O)(=O)N[C@@H]2CC[C@H](CCNC(=O)Nc3cc(F)ccc3F)O[C@@H]2CO)c1,i,i,nt,i,nt,i
O=C(CN1C(=O)NC2(CCc3ccccc32)C1=O)c1ccc(Br)s1 (stereo not given),i,i,nt,-30.5,i,nt
O=C(COc1ccc([N+](=O)[O-])cc1)Nc1ccc(S(=O)(=O)N2CCOCC2)cc1,i,i,i,i,55,i
CCc1ccc(Nc2cnn(C34CC5CC(CC(CC(=O)O)(C5)C3)C4)c(=O)c2Cl)cc1,i,i,i,-27,i,i
CN(C)C(=O)C[C@@H]1CC[C@H]2[C@@H](COc3ccc(NC(=O)c4ccc(F)c(F)c4)cc3C(=O)N2C)O1,i,i,i,i,nt,i
COc1ccc(/C=C/c2cc(-c3ccc(C)cc3)o[n+]2C)cc1,nt,i,i,nt,i,134
C[C@@H]1CN([C@@H](C)CO)C(=O)c2cc(-c3ccncc3)cnc2O[C@H]1CN(C)Cc1cccnc1,i,i,i,i,nt,i
COc1ccc(S(=O)(=O)Nc2cccc3c2O[C@@H](CN(C)S(=O)(=O)c2ccc(OC)cc2)[C@H](C)CN([C@@H](C)CO)C3=O)cc1,i,nt,nt,nt,nt,i
Cc1nc(Nc2nc(CSc3nc4ccccc4[nH]3)cc(=O)[nH]2)nc2ccccc12,nt,nt,?,nt,i,161
CCS(=O)(=O)N1CC2(CN[C@H](CO)c3c2c2ccc(OC)cc2n3C)C1,nt,nt,nt,i,nt,nt
COc1cc(OC)c2ccc(=O)oc2c1C(CC(=O)N1CCOCC1)c1ccc(N(C)C)cc1 (stereo not given),nt,31,i,nt,i,i
CCCC#Cc1ccc([C@H]2[C@@H](CO)N(C(C)=O)[C@@H]2CNC(=O)C2CCCC2)cc1,i,i,nt,i,nt,nt
C[C@@H]1CCCCO[C@H](CN(C)C(=O)Nc2ccc(C(F)(F)F)cc2)[C@@H](C)CN([C@H](C)CO)C(=O)c2cc(NS(=O)(=O)c3ccccc3)ccc2O1,i,i,i,i,nt,i
C[C@@H]1CN([C@H](C)CO)C(=O)c2cc(NC(=O)C3CC3)ccc2O[C@H]1CN(C)C(=O)Nc1ccc(C(F)(F)F)cc1,i,nt,i,i,nt,nt
Cc1cc(NC(=O)c2ccccc2)c(Cl)cc1N,i,i,nt,i,116,i
O=C(NCc1ccc(Cl)cc1)c1cccc(S(=O)(=O)N2CCCC2)c1,i,i,i,-19.0,i,i
COc1ccc2[nH]c(=O)cc(C(=O)O)c2c1,i,i,nt,i,i,i
CCOc1ccccc1N1CCN(S(=O)(=O)c2cccs2)CC1,i,nt,i,-24,i,nt
Cc1ccc(NC2=C(Cl)C(=O)OC2OC(=O)c2ccco2)c(C)c1 (stereo not given),nt,i,i,nt,i,i
CC(=O)Nc1ccc2c(c1)C(=O)N(C)[C@@H]1CC[C@H](CC(=O)NCc3ccccc3)O[C@@H]1CO2,i,i,i,i,nt,i
COc1ccc(S(=O)(=O)N2c3ccc(F)cc3CCC2C)cc1 (stereo not given),i,i,i,-28,i,i

# From PubChem BioAssay
